Assays:
[1] = Body weight of CT26 tumor-bearing mice; format: in vivo, mouse; settings: doxorubicin 5 mg/kg i.v. days 6, 9, 12, alone or in the combination group
Method in brief: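 Eight-week-old male and female Balb/c mice received 1×10⁶ CT26 cells s.c. in the right flank. At 50–100 mm³, tumours were randomised into groups of 10 (half female). Doxorubicin 5 mg/kg i.v. was given on days 6, 9 and 12 post-implant, alone or combined with test peptide 5 mg/kg daily. Saline served as negative control. Body weight was recorded daily throughout treatment.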

[2] = tested on: triple negative breast cancer; settings: cited from earlier work
[3] = doxorubicin; cited from earlier work
[4] = tested on: tumor immunogenic cell death (ICD); settings: cited from earlier work

## COc1cccc2c1C(=O)c1c(O)c3c(c(O)c1C2=O)C[C@@](O)(C(=O)CO)C[C@@H]3O[C@H]1C[C@H](N)[C@H](O)[C@H](C)O1 [doxorubicin]
[1]
  Systemic toxicity (weight loss): slight systemic toxicity
[2]
  Effect on CD47 expression: induced CD47 expression in triple negative breast cancer
[3]
  Maximum tolerated dose: 5 mg/kg
[4]
  Induction of tumor immunogenic cell death: induce tumor immunogenic cell death (ICD)

From article PMC11034909 (Advanced therapeutics, 2023)
